Reference: article PMC4174307 (Nature, 2014)

Tests used:
[1] = biological target: T1, P2Y12R (WT) (Homo sapiens, UniProt Q9H244); assay: [3H]2MeSADP displacement, membranes; type: binding
[2] = biological target: T2, P2Y12R (WT) (Homo sapiens, UniProt Q9H244, D294N); assay: [3H]2MeSADP displacement, membranes; type: binding
[3] = biological target: T2, P2Y12R (WT); assay: saturation radioligand binding, membranes
In short: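 Receptor construct carrying the D294N mutation, with BRIL fused into ICL3, expressed in Sf9 cells. Membranes were prepared by homogenization, a 1,000g spin, then a 20,000g 60 min pellet. Saturation binding used [3H]2MeSADP (3.5 Ci mmol−1, 0.4–46 nM), 5 μg membrane protein, in Tris-HCl with 10 mM MgCl2. Nonspecific binding was defined with 10 μM P2Y12R antagonist. Filtration was followed by scintillation counting. Kd from independent experiments in duplicate.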

[4] = biological target: P2Y12R (WT) (Homo sapiens, UniProt Q9H244, N159A); assay: saturation radioligand binding, membranes
In short: (§1)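 Human P2Y12R (wild type or single alanine mutants) in pcDNA3.0, transiently transfected into COS7 cells and harvested 48 h later. Membranes: 1,000g spin, then 20,000g pellet for 60 min, stored at −80 °C. [3H]2MeSADP (3.5 Ci mmol−1, 0.4–46 nM) was incubated with 5 μg membrane protein in Tris-HCl with 10 mM MgCl2. Nonspecific binding was defined with 10 μM P2Y12R antagonist. Bound ligand was separated by filtration, washed with cold buffer and counted by scintillation. Kd is mean ± s.e.m., 3–6 independent experiments in duplicate.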

[5] = biological target: T1, P2Y12R (WT); assay: saturation radioligand binding, membranes
In short: as §1

[6] = biological target: P2Y12R (WT) (Homo sapiens, UniProt Q9H244, S156A); assay: saturation radioligand binding, membranes
In short: as §1

T2 sequence (Q9H244 whole entry D294N): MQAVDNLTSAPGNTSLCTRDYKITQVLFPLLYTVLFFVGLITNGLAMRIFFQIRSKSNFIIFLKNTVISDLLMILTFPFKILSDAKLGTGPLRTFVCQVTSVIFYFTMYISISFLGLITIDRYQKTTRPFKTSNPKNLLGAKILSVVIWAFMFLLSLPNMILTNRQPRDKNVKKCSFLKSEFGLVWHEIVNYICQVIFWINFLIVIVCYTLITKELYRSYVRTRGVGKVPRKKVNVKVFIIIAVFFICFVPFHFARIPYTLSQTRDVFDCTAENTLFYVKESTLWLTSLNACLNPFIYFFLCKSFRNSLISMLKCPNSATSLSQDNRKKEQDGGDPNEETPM
T1 sequence (Q9H244 whole entry): as the sequence (Q9H244 whole entry D294N) above, with N294D counted along it
Chain of P2Y12R (WT) (Homo sapiens, UniProt Q9H244, S156A) (Q9H244 whole entry S156A): as the sequence (Q9H244 whole entry D294N) above, with S156A, N294D counted along it
Chain of P2Y12R (WT) (Homo sapiens, UniProt Q9H244, N159A) (Q9H244 whole entry N159A): as the sequence (Q9H244 whole entry D294N) above, with N159A, N294D counted along it

| Ki [1] [nM] | Ki [2] [nM] | Kd [3] [nM] | Kd [4] [nM] | Kd [5] [nM] | Kd [6] [nM] | Compound |
| --- | --- | --- | --- | --- | --- | --- |
| 31.5 ± 11.9 |  |  |  |  |  | CCOC(=O)c1cc(C#N)c(N2CCC(C(=O)NS(=O)(=O)Cc3ccccc3)CC2)nc1C [AZD1283, Ethyl 6-(4-((benzylsulphonyl)carbamoyl)piperidin-1-yl)-5-cyano-2-methylnicotinate] |
| 275 ± 58 | 72.8 ± 16.7 |  |  |  |  | Nc1c(S(=O)(=O)O)cc(Nc2ccc(Nc3ccccc3)c(S(=O)(=O)O)c2)c2c1C(=O)c1ccccc1C2=O [PSB-0739] |

More lines, now with the values behind:

| Compound | Ki [1] [nM] | Ki [2] [nM] | Kd [3] [nM] | Kd [4] [nM] | Kd [5] [nM] | Kd [6] [nM] |
| --- | --- | --- | --- | --- | --- | --- |
| CSc1nc(N)c2ncn([C@@H]3O[C@H](COP(=O)(O)OP(=O)(O)OP(=O)(O)O)[C@@H](O)[C@H]3O)c2n1 [2MeSATP] | 119 ± 19.8 | 82.4 ± 28.5 |  |  |  |  |
| CCCSc1nc(N[C@@H]2C[C@H]2c2ccc(F)c(F)c2)c2nnn([C@@H]3C[C@H](OCCO)[C@@H](O)[C@H]3O)c2n1 [Ticagrelor] | 454 ± 110 | 424 ± 193 |  |  |  |  |
| Nc1ncnc2c1ncn2[C@@H]1O[C@H](COP(=O)(O)OP(=O)(O)O)[C@@H](O)[C@H]1O [ADP] | 332 ± 35 | 169 ± 81 |  |  |  |  |
| CSc1nc(N)c2ncn([C@@H]3O[C@H](COP(=O)(O)OP(=O)(O)O)[C@@H](O)[C@H]3O)c2n1 [2MeSADP, 2-methylthio-adenosine 5′-diphosphate] | 120 ± 7.3 | 80.8 ± 16.8 | 33.6 ± 10.2 | 6.39 ± 0.94 | 4.25 ± 0.87 | 5.66 ± 0.72 |
